From ChEMBL document CHEMBL3779846, “Evaluation of toxicity on epithelial and tumor cells of biaryl dipeptide tyrosines” (Eur J Med Chem, 2016)
Activity calls are given as the source filed them. The calls are words filed in the database; no cut-off is given here.

Legend:
SK-MEL-28 [1] = test: Induction of apoptosis in human SK-MEL-28 cells at 0.1 to 1 uM after 48 hrs by Annexin V-FITC/propidium iodide staining-based flow cytometry; assay type: functional, cell-based
Procedure, shortened: (§1)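 After adhesion, 1 × 10⁴ cells/well were exposed for 48 h with medium control and 0.1% DMSO vehicle. Cells washed with PBS, trypsinized and centrifuged (600 × g, 10 min). Stained with FITC-Annexin V (1:100 in binding buffer, 30 min) and propidium iodide, then read by flow cytometry for apoptotic, late apoptotic and necrotic fractions; three independent assays.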

SK-MEL-28 [2] = test: Cytotoxicity against human SK-MEL-28 cells assessed as impairment in cell metabolism at 0.1 to 1 uM after 24 to 48 hrs by MTT assay; assay type: functional, cell-based
Procedure, shortened: (§2)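 Cells maintained in […] with 10% FBS at 37 C, 5% CO2. 1 × 10³ cells/well plated, allowed 24 h adhesion, then treated in medium for 14, 24 or 48 h; vehicle 0.1% DMSO, 10% DMSO positive control. MTT converted to formazan, dissolved in DMSO, read at 570 nm. Expressed as % of untreated (RPMI-only) control; mean of three independent assays.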

HUVEC [3] = test: Cytotoxicity against HUVEC assessed as impairment in cell metabolism at 0.1 to 1 uM after 24 to 48 hrs by MTT assay; assay type: ADME, cell-based; settings: human; procedure, shortened: as §2
SK-MEL-28 [4] = test: Induction of mitochondrial membrane potential depolarization in human SK-MEL-28 cells at 0.1 to 1 uM after 48 hrs by JC-1 staining based flow cytometry; assay type: functional, cell-based
Procedure, shortened: (§3)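 1 × 10⁴ cells/well exposed 48 h after adhesion; medium control and 0.1% DMSO vehicle. Washed, stained with JC-1 for 30 min at 37 C, 5% CO2, then trypsinized and run on flow cytometry, 10,000 events; excitation 488 nm, emission 529 and 590 nm. Valinomycin positive control. Output: green-to-red mean fluorescence ratio; two independent assays.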

HUVEC [5] = test: Induction of mitochondrial membrane potential depolarization in HUVEC at 0.1 to 1 uM after 48 hrs by JC-1 staining based flow cytometry; assay type: cell-based; settings: human; procedure, shortened: as §3
SK-MEL-28 [6] = test: Cytotoxicity against human SK-MEL-28 cells assessed as reduction in cell proliferation at 0.1 to 1 uM after 14 to 48 hrs by trypan blue staining based haemocytometer method; assay type: functional
Procedure, shortened: (§4)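 1 × 10⁴ cells/well in […] plus 10% FBS, treated after adhesion for 14, 24 or 48 h alongside medium control, 0.1% DMSO vehicle and 10% DMSO positive control. Cell number counted by trypan blue exclusion under optical microscopy; three independent assays.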

HUVEC [7] = test: Cytotoxicity against HUVEC assessed as reduction in cell proliferation at 0.1 to 1 uM after 14 to 48 hrs by trypan blue staining based haemocytometer method; settings: human; procedure, shortened: as §4
SK-MEL-28 [8] = test: Induction of apoptosis in human SK-MEL-28 cells assessed as increase in late apoptotic cells at 0.1 to 1 uM after 48 hrs by Annexin V-FITC/propidium iodide staining-based flow cytometry; assay type: functional, cell-based; procedure, shortened: as §1
SK-MEL-28 [9] = test: Induction of apoptosis in human SK-MEL-28 cells assessed as increase in necrotic cells at 0.1 to 1 uM after 48 hrs by Annexin V-FITC/propidium iodide staining-based flow cytometry; assay type: functional, cell-based; procedure, shortened: as §1
HUVEC [10] = test: Induction of apoptosis in HUVEC at 0.1 to 1 uM after 48 hrs by Annexin V-FITC/propidium iodide staining-based flow cytometry; assay type: cell-based; settings: human; procedure, shortened: as §1
HUVEC [11] = test: Induction of apoptosis in HUVEC assessed as increase in late apoptotic cells at 0.1 to 1 uM after 48 hrs by Annexin V-FITC/propidium iodide staining-based flow cytometry; assay type: cell-based; settings: human; procedure, shortened: as §1
HUVEC [12] = test: Induction of apoptosis in HUVEC assessed as increase in necrotic cells at 0.1 to 1 uM after 48 hrs by Annexin V-FITC/propidium iodide staining-based flow cytometry; assay type: cell-based; settings: human; procedure, shortened: as §1
SK-MEL-28 [13] = test: Induction of mitochondrial membrane potential depolarization in human SK-MEL-28 cells at 200 uM after 24 hrs by JC-1 staining based flow cytometry; assay type: functional, cell-based
Procedure, shortened: (§5)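 Cells were kept in […] with 10% FBS at 37 C and 5% CO2. They were plated at 1 × 10⁴ cells/well and treated after adhesion. They were then PBS-washed and stained with JC-1 ([…]) for 30 min at 37 C, then trypsinized and centrifuged. Flow cytometry acquired 10,000 events (excitation 488 nm, emission 529/590 nm). Read-out was the ratio of mean green to red fluorescence, from two independent assays.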

HUVEC [14] = test: Induction of mitochondrial membrane potential depolarization in HUVEC at 200 uM after 24 hrs by JC-1 staining based flow cytometry; assay type: cell-based; settings: human; procedure, shortened: as §5

Structure (SMILES)	Activity (SK-MEL-28 [1])	Activity (SK-MEL-28 [2])	Activity (HUVEC [3])	Activity (SK-MEL-28 [4])	Activity (HUVEC [5])	Activity (SK-MEL-28 [6])	Activity (HUVEC [7])	Activity (SK-MEL-28 [8])	Activity (SK-MEL-28 [9])	Activity (HUVEC [10])	Activity (HUVEC [11])	Activity (HUVEC [12])	Activity (SK-MEL-28 [13])	Activity (HUVEC [14])
COC(=O)[C@H](Cc1ccc(O)c(-c2ccc(OC)cc2)c1)NC(=O)[C@H](Cc1ccc(O)c(-c2ccc(OC)cc2)c1)NC(=O)OC(C)(C)C	inactive	Active	Non-toxic	inactive	Non-toxic	Active	Non-toxic	inactive	inactive	Non-toxic	Non-toxic	Non-toxic	–	–
CC(C)[C@@H]1NC(=O)[C@H](C)OC(=O)[C@@H](C(C)C)NC(=O)[C@@H](C(C)C)OC(=O)[C@H](C(C)C)NC(=O)[C@H](C)OC(=O)[C@@H](C(C)C)NC(=O)[C@@H](C(C)C)OC(=O)[C@H](C(C)C)NC(=O)[C@H](C)OC(=O)[C@@H](C(C)C)NC(=O)[C@@H](C(C)C)OC1=O [VALINOMYCIN]	–	–	–	–	–	–	–	–	–	–	–	–	Active	Toxic
